Measurements as given in ChEMBL document CHEMBL2413051, “Antibacterial activity of quinoxalines, quinazolines, and 1,5-naphthyridines” (2013).
In brackets after ≈: the same amount, converted by molar mass. Activity calls are given as the source filed them. No cut-off for these calls is given here.

Experiments:
[1] = target: T1, Cell division protein FtsZ (Staphylococcus aureus) (UniProt P0A031); test: Stimulation of purified Staphylococcus aureus FtsZ polymerization at 40 ug/ml by microtiter plate based light-scattering assay in presence of 10 mM depolymerizing agent GDP
T1 sequence (whole entry): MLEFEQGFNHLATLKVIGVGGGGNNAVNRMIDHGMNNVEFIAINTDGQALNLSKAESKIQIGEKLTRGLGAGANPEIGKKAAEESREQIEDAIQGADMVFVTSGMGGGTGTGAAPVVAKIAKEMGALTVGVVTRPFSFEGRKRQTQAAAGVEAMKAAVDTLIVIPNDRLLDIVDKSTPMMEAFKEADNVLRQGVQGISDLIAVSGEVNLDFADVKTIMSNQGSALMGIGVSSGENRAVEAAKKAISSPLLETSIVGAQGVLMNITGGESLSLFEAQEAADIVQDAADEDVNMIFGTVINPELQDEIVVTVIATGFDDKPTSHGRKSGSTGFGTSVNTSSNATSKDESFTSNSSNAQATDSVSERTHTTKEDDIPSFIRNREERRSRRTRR

Enterococcus faecalis [2] = test: microbe, parasite or virus in culture; type: functional; conditions: ATCC 51575
Enterococcus faecalis [3] = test: microbe, parasite or virus in culture; type: functional; conditions: ATCC 19433
Staphylococcus aureus [4] = test: microbe, parasite or virus in culture; type: functional; conditions: ATCC 33591
Staphylococcus aureus [5] = test: microbe, parasite or virus in culture; type: functional; conditions: 8325-4
Staphylococcus aureus [6] = test: Bactericidal activity against methicillin-resistant Staphylococcus aureus ATCC 33591; type: functional
Staphylococcus aureus [7] = test: Bactericidal activity against methicillin-sensitive Staphylococcus aureus 8325-4; type: functional
How it was run: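 MBC against MSSA strain 8325-4, determined per a previously described method; paired MIC by CLSI broth microdilution, MIC being lowest concentration giving ≥90% growth inhibition.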

Enterococcus faecalis [8] = test: Ratio of MBC to MIC for vancomycin-resistant Enterococcus faecalis ATCC 51575; type: functional
How it was run: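 Ratio of MBC to MIC, both in µg/mL. MIC was found by CLSI broth microdilution as the lowest concentration giving ≥90% growth inhibition. MBC was found by a previously described method. Per CLSI, a ratio of 1–2 is read as bactericidal and ≥8 as bacteriostatic.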

Enterococcus faecalis [9] = test: Bactericidal activity against vancomycin-resistant Enterococcus faecalis ATCC 51575; type: functional
Staphylococcus aureus [10] = test: Ratio of MBC to MIC for methicillin-sensitive Staphylococcus aureus 8325-4; type: functional
[11] = target: T1, Cell division protein FtsZ (Staphylococcus aureus); test: Stimulation of purified Staphylococcus aureus FtsZ polymerization at 40 ug/ml by microtiter plate based light-scattering assay

Compound | Activity [1] | MIC (Enterococcus faecalis [2]) [µg/mL] | MIC (Enterococcus faecalis [3]) [µg/mL] | MIC (Staphylococcus aureus [4]) [µg/mL] | MIC (Staphylococcus aureus [5]) [µg/mL] | MBC (Staphylococcus aureus [6]) [µg/mL] | MBC (Staphylococcus aureus [7]) [µg/mL] | Ratio (Enterococcus faecalis [8]) | MBC (Enterococcus faecalis [9]) [µg/mL] | Ratio (Staphylococcus aureus [10]) | Activity [11]
CC(=N)NCc1cccc2c(-c3ccc(C(C)(C)C)cc3)ncnc12 | Active | 64 (≈ 193 µM) | 64 (≈ 193 µM) | 64 (≈ 193 µM) | 32 (≈ 96.3 µM) |  |  |  |  |  | 
C[n+]1cc(-c2cc(C(=O)NCCO)cc(-c3ccc(C(C)(C)C)cc3)c2)nc2ccccc21.[I-] | Active | 8 | 8 | 4 | 4 |  |  |  |  |  | 
CN[C@H](CC(C)C)C(=O)N[C@H]1C(=O)N[C@@H](CC(N)=O)C(=O)N[C@H]2C(=O)N[C@H]3C(=O)N[C@H](C(=O)N[C@H](C(=O)O)c4cc(O)cc(O)c4-c4cc3ccc4O)[C@H](O)c3ccc(c(Cl)c3)Oc3cc2cc(c3O[C@@H]2O[C@H](CO)[C@@H](O)[C@H](O)[C@H]2O[C@H]2C[C@](C)(N)[C@H](O)[C@H](C)O2)Oc2ccc(cc2Cl)[C@H]1O [VANCOMYCIN] |  | > 64 | 1 (≈ 0.69 µM) |  |  | 4 (≈ 2.76 µM) | 1 (≈ 0.69 µM) |  |  |  | 
C[n+]1cc(-c2cccc(-c3ccccc3)c2)nc2ccccc21.[I-] | Active | 8 | 8 | 0.5 | 0.5 | 4 | 4 | 8 | 64 | 8 | inactive
CC(C)(C)c1ccc(-c2cc(C(=O)NCCN)cc(-c3cnc4ccccc4n3)c2)cc1 | Active | 8 (≈ 18.8 µM) | 8 (≈ 18.8 µM) | 4 (≈ 9.42 µM) | 4 (≈ 9.42 µM) |  |  |  |  |  | 
CCC[C@@H]1C[C@@H](C(=O)N[C@@H]([C@H]2O[C@H](SC)[C@H](O)[C@@H](O)[C@H]2O)[C@H](C)Cl)N(C)C1 [CLINDAMYCIN] |  | > 64 | 2 (≈ 4.71 µM) | > 64 | 0.03 (≈ 0.0706 µM) |  |  |  |  |  | 
COC(=O)c1cc(-c2ccc(C(C)(C)C)cc2)cc(-c2cnc3ccccc3n2)c1 | Active | > 64 | > 64 | > 64 | > 64 |  |  |  |  |  | 
COC(=O)c1cc(-c2ccc(C(C)(C)C)cc2)cc(-c2c[n+](C)c3ccccc3n2)c1.[I-] | Active | 4 | 4 | 1 | 1 |  |  |  |  |  | 
Fc1cccc(-c2cnc3ccccc3n2)c1 | Active | > 64 | > 64 | > 64 | > 64 |  |  |  |  |  | 
Cc1onc(-c2ccccc2)c1C(=O)N[C@@H]1C(=O)N2[C@@H]1SC(C)(C)[C@@H]2C(=O)O [OXACILLIN] |  | > 64 | 8 (≈ 19.9 µM) | > 64 | 0.06 (≈ 0.149 µM) |  |  |  |  |  | 
c1ccc2nccnc2c1 [QUINOXALINE] | Active | > 64 | > 64 | > 64 | > 64 |  |  |  |  |  | 
CC(C)(C)c1ccc(-c2cc(C(N)=O)cc(-c3cnc4ccccc4n3)c2)cc1 | Active | > 64 | > 64 | > 64 | > 64 |  |  |  |  |  | 
CC(C)(C)c1ccc(-c2ncnc3c(CN)cccc23)cc1 | Active | 64 (≈ 220 µM) | 64 (≈ 220 µM) | 64 (≈ 220 µM) | 32 (≈ 110 µM) |  |  |  |  |  | 
CN(C)[C@@H]1C(O)=C(C(N)=O)C(=O)[C@@]2(O)C(O)=C3C(=O)c4c(O)cccc4[C@@](C)(O)[C@H]3C[C@@H]12 [TETRACYCLINE] |  | > 64 | 0.5 (≈ 1.13 µM) | 64 (≈ 144 µM) | 0.06 (≈ 0.135 µM) |  |  |  |  |  | 
C[n+]1ccnc2ccccc21.[I-] | Active | > 64 | > 64 | > 64 | 32 |  |  |  |  |  | 
C[n+]1cc(-c2ccccc2)nc2ccccc21.[I-] | Active | > 64 | 32 | 8 | 4 |  |  |  |  |  | 
CC(C)(C)c1ccc(-c2cccc3c(CNC(=N)N)ncnc23)cc1 | Active | > 64 | > 64 | 64 (≈ 192 µM) | 16 (≈ 48 µM) |  |  |  |  |  | 
CC[C@H]1OC(=O)[C@H](C)[C@@H](O[C@H]2C[C@@](C)(OC)[C@@H](O)[C@H](C)O2)[C@H](C)[C@@H](O[C@@H]2O[C@H](C)C[C@H](N(C)C)[C@H]2O)[C@](C)(O)C[C@@H](C)C(=O)[C@H](C)[C@@H](O)[C@]1(C)O [ERYTHROMYCIN] |  | > 64 | 1 (≈ 1.36 µM) | > 64 | 0.13 (≈ 0.177 µM) |  | 32 (≈ 43.6 µM) |  |  |  | 
C[n+]1cc(-c2cc(C(N)=O)cc(-c3ccc(C(C)(C)C)cc3)c2)nc2ccccc21.[I-] | Active | 4 | 4 | 2 | 2 |  |  |  |  |  | 
c1ccc(-c2cccc(-c3cnc4ccccc4n3)c2)cc1 | Active | > 64 | > 64 | > 64 | > 64 |  |  |  |  |  | 
CC(C)(C)c1ccc(-c2ccnc3c(CN)ccnc23)cc1 | Active | > 64 | > 64 | > 64 | > 64 |  |  |  |  |  | 
C[n+]1cc(-c2cccc(F)c2)nc2ccccc21.[I-] | Active | 32 | 32 | 4 | 2 |  |  |  |  |  | 
CC(C)(C)c1cccc(-c2cnc3ccccc3n2)c1 | Active | > 64 | > 64 | > 64 | > 64 |  |  |  |  |  | 
CC(C)(C)c1ccc(-c2cc(C(=O)NCCO)cc(-c3cnc4ccccc4n3)c2)cc1 | Active | > 64 | > 64 | > 64 | > 64 |  |  |  |  |  | 
CC(C)(C)c1ccc(-c2cnc3ccccc3n2)cc1 | Active | > 64 | > 64 | > 64 | > 64 |  |  |  |  |  | 
c1ccc(-c2cnc3ccccc3n2)cc1 | Active | > 64 | > 64 | > 64 | > 64 |  |  |  |  |  | 
C[n+]1cc(-c2cccc(C(C)(C)C)c2)nc2ccccc21.[I-] | Active | 16 | 8 | 2 | 2 | 16 | 16 | 4 | 64 | 8 | inactive
C[n+]1cc(-c2ccc(C(C)(C)C)cc2)nc2ccccc21.[I-] | Active | 16 | 16 | 1 | 0.5 | 16 | 8 | 4 | 64 | 16 | 
